Experimental data published in ChEMBL document CHEMBL3352356, “N-tetradecylcarbamyl lipopeptides as novel agonists for Toll-like receptor 2” (J Med Chem, 2014).
Activity calls are given as the source filed them. No cut-off for these calls is given here.

Assays:
D1 = experiment: Immunostimulatory activity in C57BL/6 (H-2b) mouse D1 cells assessed as increase in IL-12p40 secretion at 30 pM to 30 nM after 24 hrs by ELISA/DC maturation assay; type: functional, cell-based
Summary of the method: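 Cells were D1, a growth factor-dependent immature spleen-derived dendritic cell line from C57BL/6 (H-2b) mice. Compounds were titrated at 4 concentrations in complete IMDM, with about 40.000 cells per well. After 24 hours at 37°C, supernatant IL-12p40 was measured by ELISA. Assays were run in triplicate, with standard deviation shown.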

[1] = biological target: Toll-like receptor 2 (Homo sapiens) (UniProt O60603); experiment: Activation of human TLR2 expressed in HEK293 cells assessed as IL-8 secretion at 30 to 300 nM after 48 hrs by ELISA
Chain of Toll-like receptor 2 (Homo sapiens) (O60603 whole entry): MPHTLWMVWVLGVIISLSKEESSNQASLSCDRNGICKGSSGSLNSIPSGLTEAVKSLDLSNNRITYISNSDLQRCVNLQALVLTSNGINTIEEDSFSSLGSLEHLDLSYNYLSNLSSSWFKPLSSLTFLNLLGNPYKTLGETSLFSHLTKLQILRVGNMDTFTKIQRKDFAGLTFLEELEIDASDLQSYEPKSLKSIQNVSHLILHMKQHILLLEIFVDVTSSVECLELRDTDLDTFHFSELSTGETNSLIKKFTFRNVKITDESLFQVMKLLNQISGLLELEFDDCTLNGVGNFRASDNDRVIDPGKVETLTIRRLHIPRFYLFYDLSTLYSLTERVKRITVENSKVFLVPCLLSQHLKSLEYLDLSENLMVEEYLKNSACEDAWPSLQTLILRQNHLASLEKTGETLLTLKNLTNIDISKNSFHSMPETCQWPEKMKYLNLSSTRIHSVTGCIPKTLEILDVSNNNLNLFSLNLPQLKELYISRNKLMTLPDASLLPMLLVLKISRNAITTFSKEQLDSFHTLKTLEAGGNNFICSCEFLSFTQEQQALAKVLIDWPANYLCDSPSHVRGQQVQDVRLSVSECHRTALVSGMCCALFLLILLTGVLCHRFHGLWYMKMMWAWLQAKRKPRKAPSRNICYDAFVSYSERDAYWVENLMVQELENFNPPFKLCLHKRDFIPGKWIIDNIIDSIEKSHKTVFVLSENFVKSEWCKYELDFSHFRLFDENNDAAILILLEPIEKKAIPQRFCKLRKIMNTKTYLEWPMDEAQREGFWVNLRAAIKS

[2] = biological target: Toll-like receptor 2 (Homo sapiens) (UniProt O60603); experiment: Activation of human TLR2 expressed in HEK293 cells assessed as IL-8 secretion after 48 hrs by ELISA

Row | Structure (SMILES) | Activity [1] | Activity [2] | Activity (D1)
1 | C=CC[C@H](NC(=O)[C@H](CSCC(COC(=O)CCCCCCCCCCCCCCC)OC(=O)CCCCCCCCCCCCCCC)NC(=O)NCCCCCCCCCCCCCC)C(=O)N[C@@H](CCCCN)C(=O)N[C@@H](CCCCN)C(=O)N[C@@H](CCCCN)C(=O)N[C@@H](CCCCN)C(N)=O (mixture of isomers) |  | Dose-dependent effect | Active
2 | CCCCCCCCCCCCCCCC(=O)OCC(CSC[C@H](NC(=O)NCCCCCCCCCCCCCC)C(=O)N[C@@H](CC(N)=O)C(=O)N[C@@H](CCCCN)C(=O)N[C@@H](CCCCN)C(=O)N[C@@H](CCCCN)C(=O)N[C@@H](CCCCN)C(N)=O)OC(=O)CCCCCCCCCCCCCCC (mixture of isomers) |  | Dose-dependent effect | Active
3 | CCCCCCCCCCCCCCCC(=O)OCC(CSC[C@H](NC(=O)NCCCCCCCCCCCCCC)C(=O)N[C@@H](CC#N)C(=O)N[C@@H](CCCCN)C(=O)N[C@@H](CCCCN)C(=O)N[C@@H](CCCCN)C(=O)N[C@@H](CCCCN)C(N)=O)OC(=O)CCCCCCCCCCCCCCC (mixture of isomers) |  | Dose-dependent effect | Active
4 | CCCCCCCCCCCCCCCC(=O)OCC(CSC[C@H](NC(=O)NCCCCCCCCCCCCCC)C(=O)N[C@H](C(=O)N[C@@H](CCCCN)C(=O)N[C@@H](CCCCN)C(=O)N[C@@H](CCCCN)C(=O)N[C@@H](CCCCN)C(N)=O)C(C)(C)S)OC(=O)CCCCCCCCCCCCCCC (mixture of isomers) |  | Dose-dependent effect | inactive
5 | CCCCCCCCCCCCCCCC(=O)OCC(CSC[C@H](NC(=O)NCCCCCCCCCCCCCC)C(=O)N[C@@H](Cc1ccccc1)C(=O)N[C@@H](CCCCN)C(=O)N[C@@H](CCCCN)C(=O)N[C@@H](CCCCN)C(=O)N[C@@H](CCCCN)C(N)=O)OC(=O)CCCCCCCCCCCCCCC (mixture of isomers) |  | Dose-dependent effect | inactive
6 | CCCCCCCCCCCCCCCC(=O)OCC(CSC[C@H](NC(=O)NCCCCCCCCCCCCCC)C(=O)N[C@@H](C)C(=O)N[C@@H](CCCCN)C(=O)N[C@@H](CCCCN)C(=O)N[C@@H](CCCCN)C(=O)N[C@@H](CCCCN)C(N)=O)OC(=O)CCCCCCCCCCCCCCC (mixture of isomers) |  | Dose-dependent effect | 
7 | CCCCCCCCCCCCCCCC(=O)OCC(CSC[C@H](NC(=O)NCCCCCCCCCCCCCC)C(=O)N[C@@H](CCN)C(=O)N[C@@H](CCCCN)C(=O)N[C@@H](CCCCN)C(=O)N[C@@H](CCCCN)C(=O)N[C@@H](CCCCN)C(N)=O)OC(=O)CCCCCCCCCCCCCCC (mixture of isomers) |  | Dose-dependent effect | Active
8 | CCCCCCCCCCCCCCCC(=O)OCC(CSC[C@H](NC(=O)NCCCCCCCCCCCCCC)C(=O)NCCC(=O)N[C@@H](CCCCN)C(=O)N[C@@H](CCCCN)C(=O)N[C@@H](CCCCN)C(=O)N[C@@H](CCCCN)C(N)=O)OC(=O)CCCCCCCCCCCCCCC (mixture of isomers) |  | Dose-dependent effect | inactive
9 | CCCCCCCCCCCCCCCC(=O)OCC(CSC[C@H](NC(=O)NCCCCCCCCCCCCCC)C(=O)NCC(=O)N[C@@H](CCCCN)C(=O)N[C@@H](CCCCN)C(=O)N[C@@H](CCCCN)C(=O)N[C@@H](CCCCN)C(N)=O)OC(=O)CCCCCCCCCCCCCCC (mixture of isomers) |  | Dose-dependent effect | 
10 | CCCCCCCCCCCCCCCC(=O)OCC(CSC[C@H](NC(=O)NCCCCCCCCCCCCCC)C(=O)NC[C@H](CCCCN)C(=O)N[C@@H](CCCCN)C(=O)N[C@@H](CCCCN)C(=O)N[C@@H](CCCCN)C(=O)N[C@@H](CCCCN)C(N)=O)OC(=O)CCCCCCCCCCCCCCC (mixture of isomers) | inactive |  | inactive
11 | CCCCCCCCCCCCCCCC(=O)OCC(CSC[C@H](NC(=O)NCCCCCCCCCCCCCC)C(=O)N[C@H](C(=O)N[C@@H](CCCCN)C(=O)N[C@@H](CCCCN)C(=O)N[C@@H](CCCCN)C(=O)N[C@@H](CCCCN)C(N)=O)c1cccs1)OC(=O)CCCCCCCCCCCCCCC (mixture of isomers) |  | Dose-dependent effect | 
12 | CCCCCCCCCCCCCCCC(=O)OCC(CSC[C@H](NC(=O)NCCCCCCCCCCCCCC)C(=O)N[C@@H](Cc1cccs1)C(=O)N[C@@H](CCCCN)C(=O)N[C@@H](CCCCN)C(=O)N[C@@H](CCCCN)C(=O)N[C@@H](CCCCN)C(N)=O)OC(=O)CCCCCCCCCCCCCCC (mixture of isomers) |  | Dose-dependent effect | inactive
13 | CCCCCCCCCCCCCCCC(=O)OCC(CSC[C@H](NC(=O)NCCCCCCCCCCCCCC)C(=O)N[C@@H](Cc1ccc2ccccc2c1)C(=O)N[C@@H](CCCCN)C(=O)N[C@@H](CCCCN)C(=O)N[C@@H](CCCCN)C(=O)N[C@@H](CCCCN)C(N)=O)OC(=O)CCCCCCCCCCCCCCC (mixture of isomers) | inactive |  | inactive
14 | C=CC[C@@H](NC(=O)[C@H](CSCC(COC(=O)CCCCCCCCCCCCCCC)OC(=O)CCCCCCCCCCCCCCC)NC(=O)NCCCCCCCCCCCCCC)C(=O)N[C@@H](CCCCN)C(=O)N[C@@H](CCCCN)C(=O)N[C@@H](CCCCN)C(=O)N[C@@H](CCCCN)C(N)=O (mixture of isomers) | inactive |  | 

More lines, main results first:

Row | Activity [1] | Activity [2] | Structure (SMILES) | Activity (D1)
15 | inactive |  | CCCCCCCCCCCCCCCC(=O)OCC(CSC[C@H](NC(=O)NCCCCCCCCCCCCCC)C(=O)N[C@H](CS)C(=O)N[C@@H](CCCCN)C(=O)N[C@@H](CCCCN)C(=O)N[C@@H](CCCCN)C(=O)N[C@@H](CCCCN)C(N)=O)OC(=O)CCCCCCCCCCCCCCC (mixture of isomers) | inactive
16 |  | Dose-dependent effect | CCCCCCCCCCCCCCCC(=O)OCC(CSC[C@H](NC(=O)NCCCCCCCCCCCCCC)C(=O)N[C@@H](CN)C(=O)N[C@@H](CCCCN)C(=O)N[C@@H](CCCCN)C(=O)N[C@@H](CCCCN)C(=O)N[C@@H](CCCCN)C(N)=O)OC(=O)CCCCCCCCCCCCCCC (mixture of isomers) | inactive
17 |  | Dose-dependent effect | CCCCCCCCCCCCCCCC(=O)OCC(CSC[C@H](NC(=O)NCCCCCCCCCCCCCC)C(=O)N[C@@H](CCCC)C(=O)N[C@@H](CCCCN)C(=O)N[C@@H](CCCCN)C(=O)N[C@@H](CCCCN)C(=O)N[C@@H](CCCCN)C(N)=O)OC(=O)CCCCCCCCCCCCCCC (mixture of isomers) | Active
18 |  | Dose-dependent effect | CCCCCCCCCCCCCCCC(=O)OCC(CSC[C@H](NC(=O)NCCCCCCCCCCCCCC)C(=O)N[C@@H](CO)C(=O)N[C@@H](CCCCN)C(=O)N[C@@H](CCCCN)C(=O)N[C@@H](CCCCN)C(=O)N[C@@H](CCCCN)C(N)=O)OC(=O)CCCCCCCCCCCCCCC (mixture of isomers) | Active
19 |  | Dose-dependent effect | CCCCCCCCCCCCCCCC(=O)OCC(CSC[C@H](NC(=O)NCCCCCCCCCCCCCC)C(=O)N[C@@H](CC)C(=O)N[C@@H](CCCCN)C(=O)N[C@@H](CCCCN)C(=O)N[C@@H](CCCCN)C(=O)N[C@@H](CCCCN)C(N)=O)OC(=O)CCCCCCCCCCCCCCC (mixture of isomers) | Active
20 | inactive |  | CCCCCCCCCCCCCCCC(=O)OCC(CSC[C@H](NC(=O)NCCCCCCCCCCCCCC)C(=O)N[C@@H](CS)C(=O)N[C@@H](CCCCN)C(=O)N[C@@H](CCCCN)C(=O)N[C@@H](CCCCN)C(=O)N[C@@H](CCCCN)C(N)=O)OC(=O)CCCCCCCCCCCCCCC (mixture of isomers) | inactive
21 |  | Dose-dependent effect | C#CC[C@H](NC(=O)[C@H](CSCC(COC(=O)CCCCCCCCCCCCCCC)OC(=O)CCCCCCCCCCCCCCC)NC(=O)NCCCCCCCCCCCCCC)C(=O)N[C@@H](CCCCN)C(=O)N[C@@H](CCCCN)C(=O)N[C@@H](CCCCN)C(=O)N[C@@H](CCCCN)C(N)=O (mixture of isomers) | Active
22 |  | Dose-dependent effect | CCCCCCCCCCCCCCCC(=O)OCC(CSC[C@H](NC(=O)NCCCCCCCCCCCCCC)C(=O)N[C@@H](CCC)C(=O)N[C@@H](CCCCN)C(=O)N[C@@H](CCCCN)C(=O)N[C@@H](CCCCN)C(=O)N[C@@H](CCCCN)C(N)=O)OC(=O)CCCCCCCCCCCCCCC (mixture of isomers) | Active
